The target of the test is Amyloid-beta precursor protein (Homo sapiens, UniProt P05067). Put plainly: Inhibition of gamma-secretase. An outline of the steps: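 Membrane preparation (5.0 µg total protein, in 20 mM Hepes pH 5.0, 5 mM EDTA) incubated 2 h at 37 °C with compound serially diluted in DMSO then in start buffer (Hepes pH 7.5, 5 mM EDTA); 2% DMSO final. Quenched with Tris/NaCl/BSA/Triton mix carrying biotin-W02 and Europium-labelled G2-10 (both Aβ40-specific) plus allophycocyanin-streptavidin. Signal developed 2–16 h at room temperature; HTRF at 665 nm. IC50 as mean of ≥2 determinations.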
Sequence of Amyloid-beta precursor protein (P05067 whole entry): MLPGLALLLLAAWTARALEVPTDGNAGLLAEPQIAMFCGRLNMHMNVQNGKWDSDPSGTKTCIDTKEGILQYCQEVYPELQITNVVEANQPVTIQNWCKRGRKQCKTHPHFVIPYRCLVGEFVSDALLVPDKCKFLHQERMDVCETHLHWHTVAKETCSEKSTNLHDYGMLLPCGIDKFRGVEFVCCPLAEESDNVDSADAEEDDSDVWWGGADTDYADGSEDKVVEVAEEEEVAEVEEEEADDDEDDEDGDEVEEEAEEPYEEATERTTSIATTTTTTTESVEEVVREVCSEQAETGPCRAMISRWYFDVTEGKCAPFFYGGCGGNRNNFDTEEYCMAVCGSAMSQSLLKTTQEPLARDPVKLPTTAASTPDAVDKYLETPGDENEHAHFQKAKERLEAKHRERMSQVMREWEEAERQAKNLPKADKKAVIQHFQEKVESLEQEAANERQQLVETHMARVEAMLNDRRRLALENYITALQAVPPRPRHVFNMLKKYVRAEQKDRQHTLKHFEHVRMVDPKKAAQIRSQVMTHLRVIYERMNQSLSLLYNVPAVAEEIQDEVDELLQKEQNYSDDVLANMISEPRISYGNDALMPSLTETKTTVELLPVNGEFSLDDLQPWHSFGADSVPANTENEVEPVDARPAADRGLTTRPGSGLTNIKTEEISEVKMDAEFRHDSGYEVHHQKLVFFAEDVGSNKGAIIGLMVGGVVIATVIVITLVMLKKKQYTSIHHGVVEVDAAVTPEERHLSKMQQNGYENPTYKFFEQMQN

The compound `O=C(NCCCn1ccnc1)OCCC1CCc2ccccc2N1S(=O)(=O)c1ccc(Cl)cc1` (stereo unspecified) [2-(1-(4-chlorophenylsulfonyl)-1,2,3,4-tetrahydroquinolin-2-yl)ethyl 3-(1H-imidazol-1-yl)propylcarbamate] came in with an IC50 of 280 nM.

The compound `CN1CCCC1CCNC(=O)OCCCC1CCc2ccccc2N1S(=O)(=O)c1ccc(Cl)cc1` (stereo unspecified) [3-(1-(4-chlorophenylsulfonyl)-1,2,3,4-tetrahydroquinolin-2-yl)propyl 2-(1-methylpyrrolidin-2-yl)ethylcarbamate] returned an IC50 of 220 nM.

As for `O=C(NCCCn1ccnc1)OCCCC1CCc2ccccc2N1S(=O)(=O)c1ccc(Cl)cc1` (stereo unspecified) [3-(1-(4-chlorophenylsulfonyl)-1,2,3,4-tetrahydroquinolin-2-yl)propyl 3-(1H-imidazol-1-yl)propylcarbamate], half-maximal inhibition (IC50) was put at 86 nM.

`O=C(OCCCC1CCc2ccccc2N1S(=O)(=O)c1ccc(Cl)cc1)N1CCN(C2CCCCC2)CC1` (stereo unspecified) [3-(1-(4-chlorophenylsulfonyl)-1,2,3,4-tetrahydroquinolin-2-yl)propyl 4-cyclohexylpiperazine-1-carboxylate] had a half-inhibitory concentration (IC50) of 180 nM.

`CN1CCCC1CCNC(=O)OC[C@H]1CC[C@@H](c2ccccc2)N1S(=O)(=O)c1ccc(Cl)cc1` (stereo partly drawn) [((2R,5S)-1-(4-chlorophenylsulfonyl)-5-phenylpyrrolidin-2-yl)methyl 2-(1-methylpyrrolidin-2-yl)ethylcarbamate]: the IC50 amounted to 600 nM.

For the compound `O=C(OC[C@H]1CC[C@@H](c2ccccc2)N1S(=O)(=O)c1ccc(Cl)cc1)N1CCN(CCO)CC1` [((2R,5S)-1-(4-chlorophenylsulfonyl)-5-phenylpyrrolidin-2-yl)methyl 4-(2-hydroxyethyl)piperazine-1-carboxylate], inhibition was half-maximal at 540 nM (IC50).

The term IC50 denotes the concentration needed to halve the response being measured. Higher therefore signals weaker potency.

These data come from BindingDB's records for doi:10.1016/j.bmcl.2007.03.055 (Pharmacopeia Drug Discovery, 2007).
